Experimental data: ChEMBL document CHEMBL3588757, “Structure-based design, synthesis and biological testing of piperazine-linked bis-epipodophyllotoxin etoposide analogs” (Bioorg Med Chem, 2015)
Active and inactive are the calls of the source. The rule behind the calls is not given here.

Tests used:
A549 = assay: Cytotoxicity against human A549/ATCC cells assessed as cell growth at 50 uM by SRB assay; format: functional; settings: read-out: Activity
MOLT-4 [1] = assay: Cytotoxicity against human MOLT4 cells assessed as cell growth at 0.05 uM by SRB assay; format: functional; settings: read-out: Activity
BT-549 = assay: Cytotoxicity against human BT549 cells assessed as cell growth at 0.5 uM by SRB assay; format: functional; settings: read-out: Activity
UACC-257 [2] = assay: Cytotoxicity against human UACC257 cells assessed as cell growth at 0.5 uM by SRB assay; format: functional; settings: read-out: Activity
LOX IMVI = assay: Cytotoxicity against human LOXIMVI cells assessed as cell growth at 5 uM by SRB assay; format: functional; settings: read-out: Activity
K562 = assay: Induction of DNA double strand breaks in human K562 cells assessed as increase in gamma-H2AX level at 25 uM after 4 hrs by chemiluminescence analysis; format: functional, cell-based
In short: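 K562 cells (3.4 × 10^5/mL) exposed 4 h at 37 °C to 25 µM drug or DMSO. Lysed in Tris pH 6.7/SDS buffer; 50 µg protein on 14% SDS-PAGE, PVDF blot. Rabbit anti-γH2AX (1:1000, overnight), GAPDH loading control, HRP secondary. Chemiluminescence imaged by CCD.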

NCI-H23 = assay: Cytotoxicity against human NCI-H23 cells assessed as cell growth at 0.005 uM by SRB assay; format: functional; settings: read-out: Activity
SK-MEL-5 [3] = assay: Cytotoxicity against human SK-MEL-5 cells assessed as cell growth at 50 uM by SRB assay; format: functional; settings: read-out: Activity
SF-539 = assay: Cytotoxicity against human SF539 cells by SRB assay; format: functional
In short: (§1)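 NCI-60 panel screen; 5-dose testing giving GI50 per cell line, plus a single 10 µM one-dose test. Method details not given beyond the NCI screen.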

MOLT-4 [4] = assay: Cytotoxicity against human MOLT4 cells by SRB assay; format: functional; in short: as §1
T47D [5] = assay: Cytotoxicity against human T47D cells assessed as cell growth at 0.5 uM by SRB assay; format: functional; settings: read-out: Activity
OVCAR-5 [6] = assay: Cytotoxicity against human OVCAR5 cells assessed as cell growth at 0.005 uM by SRB assay; format: functional; settings: read-out: Activity
SNB-19 = assay: Cytotoxicity against human SNB19 cells assessed as cell growth at 0.05 uM by SRB assay; format: functional; settings: read-out: Activity
[7] = target: DNA topoisomerase 2-alpha (Homo sapiens) (UniProt P11388); assay: Inhibition of full-length human recombinant topoisomerase 2-alpha mediated relaxation and cleavage of supercoiled pBR322 plasmid DNA to linear DNA by ethidium bromide staining based gel electrophoresis assay
In short: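 Recombinant full-length human topoisomerase IIα with supercoiled pBR322 DNA at 37 °C. Components mixed on ice before drug addition. Complexes trapped with SDS; products run on ethidium bromide gels. Linear DNA identified against a HindIII-linearized marker; repeated on three days.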

NCI-H460 = assay: Cytotoxicity against human NCI-H460 cells assessed as cell growth at 5 uM by SRB assay; format: functional; settings: read-out: Activity
786-0 = assay: Cytotoxicity against human 786-0 cells assessed as cell growth at 50 uM by SRB assay; format: functional; settings: read-out: Activity
UACC-257 [8] = assay: Cytotoxicity against human UACC257 cells assessed as cell growth at 0.005 uM by SRB assay; format: functional; settings: read-out: Activity
[9] = Cytotoxicity against human Hs578T cells assessed as cell growth at 0.05 uM by SRB assay; format: functional; settings: Hs-578T, read-out: Activity
In short: (§2)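 Measured in the NCI-60 human tumour cell line panel using five-dose testing. Growth was recorded at each dose for each cell line, and a GI50 was derived for each line.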

CAKI-1 [10] = assay: Cytotoxicity against human Caki1 cells assessed as cell growth at 0.05 uM by SRB assay; format: functional; settings: read-out: Activity
SK-MEL-5 [11] = assay: Cytotoxicity against human SK-MEL-5 cells assessed as cell growth at 0.005 uM by SRB assay; format: functional; settings: read-out: Activity
DU-145 [12] = assay: Cytotoxicity against human DU145 cells assessed as cell growth at 5 uM by SRB assay; format: functional; settings: read-out: Activity; in short: as §2
HCC 2998 [13] = assay: Cytotoxicity against human HCC2998 cells assessed as cell growth at 5 uM by SRB assay; format: functional; settings: read-out: Activity; in short: as §2
ACHN = assay: Cytotoxicity against human ACHN cells assessed as cell growth at 5 uM by SRB assay; format: functional; settings: read-out: Activity
DU-145 [14] = assay: Cytotoxicity against human DU145 cells assessed as cell growth at 0.005 uM by SRB assay; format: functional; settings: read-out: Activity
CAKI-1 [15] = assay: Cytotoxicity against human Caki1 cells assessed as cell growth at 0.5 uM by SRB assay; format: functional; settings: read-out: Activity
[16] = Cytotoxicity against human NCI-ADR-RES cells assessed as cell growth at 0.05 uM by SRB assay; format: functional; settings: read-out: Activity
T47D [17] = assay: Cytotoxicity against human T47D cells assessed as cell growth at 0.005 uM by SRB assay; format: functional; settings: read-out: Activity
SR = assay: Cytotoxicity against human SR cells by SRB assay; format: functional; in short: as §1
OVCAR-5 [18] = assay: Cytotoxicity against human OVCAR5 cells assessed as cell growth at 5 uM by SRB assay; format: functional; settings: read-out: Activity
OVCAR-3 = assay: Cytotoxicity against human OVCAR3 cells assessed as cell growth at 50 uM by SRB assay; format: functional; settings: read-out: Activity
MDA-MB-231 [19] = assay: Cytotoxicity against human MDA-MB-231/ATCC cells assessed as cell growth at 5 uM by SRB assay; format: functional; settings: read-out: Activity
SN12C = assay: Cytotoxicity against human SN12C cells assessed as cell growth at 0.005 uM by SRB assay; format: functional; settings: read-out: Activity
MDA-MB-231 [20] = assay: Cytotoxicity against human MDA-MB-231/ATCC cells assessed as cell growth at 0.005 uM by SRB assay; format: functional; settings: read-out: Activity
HOP-92 = assay: Cytotoxicity against human HOP92 cells assessed as cell growth at 0.005 uM by SRB assay; format: functional; settings: read-out: Activity; in short: as §2
RXF 393 = assay: Cytotoxicity against human RXF393 cells assessed as cell growth at 0.005 uM by SRB assay; format: functional; settings: read-out: Activity
UACC-62 = assay: Cytotoxicity against human UACC62 cells by SRB assay; format: functional; in short: as §1
HCC 2998 [21] = assay: Cytotoxicity against human HCC2998 cells assessed as cell growth at 0.005 uM by SRB assay; format: functional; settings: read-out: Activity; in short: as §2
SNB-75 = assay: Cytotoxicity against human SNB75 cells assessed as cell growth at 0.05 uM by SRB assay; format: functional; settings: read-out: Activity
NCI-H322M = assay: Cytotoxicity against human NCI-H322M cells by SRB assay; format: functional; in short: as §1
[22] = read-out: LC50 (the source's name)
[23] = read-out: pLC50 (the source's name) (converted)

Sequence of DNA topoisomerase 2-alpha (Homo sapiens) (P11388 whole entry): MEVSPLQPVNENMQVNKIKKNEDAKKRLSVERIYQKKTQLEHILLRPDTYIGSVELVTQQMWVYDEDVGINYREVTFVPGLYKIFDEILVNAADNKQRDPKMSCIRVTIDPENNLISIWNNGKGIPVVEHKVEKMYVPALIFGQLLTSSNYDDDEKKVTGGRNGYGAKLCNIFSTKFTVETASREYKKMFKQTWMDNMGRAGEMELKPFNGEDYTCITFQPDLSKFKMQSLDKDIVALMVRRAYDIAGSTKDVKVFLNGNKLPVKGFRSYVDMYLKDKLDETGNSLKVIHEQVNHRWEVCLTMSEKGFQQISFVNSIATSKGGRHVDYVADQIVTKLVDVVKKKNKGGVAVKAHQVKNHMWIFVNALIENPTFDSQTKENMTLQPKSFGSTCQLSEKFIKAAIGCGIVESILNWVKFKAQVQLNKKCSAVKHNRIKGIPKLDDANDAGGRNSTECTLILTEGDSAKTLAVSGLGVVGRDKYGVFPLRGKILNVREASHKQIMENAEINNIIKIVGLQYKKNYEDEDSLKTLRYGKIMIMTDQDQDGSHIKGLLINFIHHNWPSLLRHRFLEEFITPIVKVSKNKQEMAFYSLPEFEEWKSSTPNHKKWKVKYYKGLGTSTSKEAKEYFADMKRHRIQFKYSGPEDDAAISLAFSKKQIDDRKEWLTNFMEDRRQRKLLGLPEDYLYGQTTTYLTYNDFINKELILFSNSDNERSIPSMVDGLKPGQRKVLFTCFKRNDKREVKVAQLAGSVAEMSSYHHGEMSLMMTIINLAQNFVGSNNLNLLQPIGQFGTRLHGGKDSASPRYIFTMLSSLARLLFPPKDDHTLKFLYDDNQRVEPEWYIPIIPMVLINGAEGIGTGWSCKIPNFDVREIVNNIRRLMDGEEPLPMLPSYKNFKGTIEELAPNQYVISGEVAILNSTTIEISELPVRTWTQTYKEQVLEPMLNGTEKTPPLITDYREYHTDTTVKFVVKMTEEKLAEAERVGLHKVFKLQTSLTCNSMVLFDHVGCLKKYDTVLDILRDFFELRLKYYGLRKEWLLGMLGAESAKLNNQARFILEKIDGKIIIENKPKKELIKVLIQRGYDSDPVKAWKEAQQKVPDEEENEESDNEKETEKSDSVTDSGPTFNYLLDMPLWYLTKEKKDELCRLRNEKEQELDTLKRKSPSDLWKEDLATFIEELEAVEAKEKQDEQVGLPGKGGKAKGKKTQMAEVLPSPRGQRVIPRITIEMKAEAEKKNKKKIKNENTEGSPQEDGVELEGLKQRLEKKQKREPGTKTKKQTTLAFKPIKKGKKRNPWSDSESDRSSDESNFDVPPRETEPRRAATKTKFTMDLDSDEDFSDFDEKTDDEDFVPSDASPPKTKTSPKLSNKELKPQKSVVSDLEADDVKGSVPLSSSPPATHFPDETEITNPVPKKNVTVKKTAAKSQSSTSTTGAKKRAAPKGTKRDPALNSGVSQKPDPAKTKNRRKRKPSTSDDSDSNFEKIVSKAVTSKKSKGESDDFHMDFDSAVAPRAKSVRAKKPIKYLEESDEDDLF

COc1cc([C@@H]2c3cc4c(cc3[C@@H](NC(=O)CN3CCN(CCCCCCCCCCN5CCN(CC(=O)N[C@@H]6c7cc8c(cc7[C@@H](c7cc(OC)c(O)c(OC)c7)[C@H]7C(=O)OC[C@@H]76)OCO8)CC5)CC3)[C@H]3COC(=O)[C@H]23)OCO4)cc(OC)c1O
growth at 50 µM (A549): -41%
growth at 0.05 µM (MOLT-4 [1]): 67%
growth at 0.5 µM (BT-549): 58%
growth at 0.5 µM (UACC-257 [2]): 73%
growth at 5 µM (LOX IMVI): -80%
Activity (K562): Active
growth at 0.005 µM (NCI-H23): 95%
growth at 50 µM (SK-MEL-5 [3]): -68%
GI50 (SF-539; read-out: GI50): 122 nM
TGI (SF-539; read-out: TGI): 670 nM
GI50 (SF-539; read-out: pGI50 (converted)): 123 nM
TGI (SF-539; read-out: pTGI (converted)): 676 nM
GI50 (MOLT-4 [4]; read-out: GI50): 185 nM
CC50 (MOLT-4 [4]; [22]): 6020 nM
TGI (MOLT-4 [4]; read-out: TGI): 1400 nM
GI50 (MOLT-4 [4]; read-out: pGI50 (converted)): 186 nM
CC50 (MOLT-4 [4]; [23]): 6030 nM
TGI (MOLT-4 [4]; read-out: pTGI (converted)): 1410 nM
growth at 0.5 µM (T47D [5]): 49%
growth at 0.005 µM (OVCAR-5 [6]): 95%
growth at 0.05 µM (SNB-19): 93%
Effect on topoisomerase 2-alpha DNA cleavage (qualitative) [7]: Dose-dependent effect
growth at 5 µM (NCI-H460): 33%
growth at 50 µM (786-0): -78%
growth at 0.005 µM (UACC-257 [8]): 96%
growth at 0.05 µM [9]: 95%
growth at 0.05 µM (CAKI-1 [10]): 89%
growth at 0.005 µM (SK-MEL-5 [11]): 102%
growth at 5 µM (DU-145 [12]): -7%
growth at 5 µM (HCC 2998 [13]): 29%
growth at 5 µM (ACHN): -77%
growth at 0.005 µM (DU-145 [14]): 99%
growth at 0.5 µM (CAKI-1 [15]): 81%
growth at 0.05 µM [16]: 97%
growth at 0.005 µM (T47D [17]): 94%
GI50 (SR; read-out: GI50): 232 nM
CC50 (SR; [22]): > 50000 nM
TGI (SR; read-out: TGI): 1810 nM
GI50 (SR; read-out: pGI50 (converted)): 229 nM
CC50 (SR; [23]): > 50100 nM
TGI (SR; read-out: pTGI (converted)): 1820 nM
growth at 5 µM (OVCAR-5 [18]): 5%
growth at 50 µM (OVCAR-3): -50%
growth at 5 µM (MDA-MB-231 [19]): -45%
growth at 0.005 µM (SN12C): 94%
growth at 0.005 µM (MDA-MB-231 [20]): 98%
growth at 0.005 µM (HOP-92): 91%
growth at 0.005 µM (RXF 393): 88%
GI50 (UACC-62; read-out: GI50): 7230 nM
CC50 (UACC-62; [22]): > 50000 nM
TGI (UACC-62; read-out: TGI): 24100 nM
GI50 (UACC-62; read-out: pGI50 (converted)): 7240 nM
CC50 (UACC-62; [23]): > 50100 nM
TGI (UACC-62; read-out: pTGI (converted)): 24000 nM
growth at 0.005 µM (HCC 2998 [21]): 99%
growth at 0.05 µM (SNB-75): 82%
GI50 (NCI-H322M; read-out: GI50): 387 nM
CC50 (NCI-H322M; [22]): > 50000 nM
TGI (NCI-H322M; read-out: TGI): 1640 nM
GI50 (NCI-H322M; read-out: pGI50 (converted)): 389 nM
CC50 (NCI-H322M; [23]): > 50100 nM
TGI (NCI-H322M; read-out: pTGI (converted)): 1620 nM
